Assay results taken from ChEMBL document CHEMBL1144751, “Synthesis of caged 2,3,3a,7a-tetrahydro-3,6-methanobenzofuran-7(6H)-ones: Evaluating the minimum structure for apoptosis induction by gambogic acid” (Bioorg Med Chem, 2008).

Key:
[1] = tested on: HCT-116; experiment: Induction of apoptosis in human HCT116 cells assessed as caspase 3 activation after 24 hrs; format: functional, cell-based; settings: HCT-116, 24 h
Outline: (§1)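 Cell-based caspase-3 activation HTS assay. After compound exposure, the fluorogenic caspase-3 substrate N-(Ac-DEVD)-N-ethoxycarbonyl-R110 in caspase buffer was added and incubated 2 h at 37 °C. Fluorescence was read as RFU. Activation is the ratio of net RFU for treated samples to that of control samples. Values are means ± SEM of three or more experiments.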

[2] = tested on: T47D; experiment: Growth inhibition of human T47D cells after 48 hrs by CellTiter-Glo assay; format: functional
Outline: (§2)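 T47D, HCT116 and SNU398 cells from ATCC, run in 96-well format. Cells were exposed continuously to test compound for 48 h, then given CellTiter-Glo reagent, mixed by agitation, held 10–15 min at room temperature and read by luminescence. GI50 is the concentration giving 50% inhibition relative to untreated control cells. Values are means ± SEM of three experiments.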

[3] = tested on: T47D; experiment: Induction of apoptosis in human T47D cells assessed as caspase 3 activation after 24 hrs; format: functional, cell-based; outline: as §1
[4] = tested on: SNU-398; experiment: Induction of apoptosis in human SNU398 cells assessed as caspase 3 activation after 24 hrs; format: functional, cell-based; settings: SNU-398, 24 h; outline: as §1
[5] = tested on: SNU-398; experiment: Growth inhibition of human SNU398 cells after 48 hrs by CellTiter-Glo assay; format: functional; settings: SNU-398, 48 h; outline: as §2
[6] = tested on: HCT-116; experiment: Growth inhibition of human HCT116 cells after 48 hrs by CellTiter-Glo assay; format: functional; settings: HCT-116, 48 h; outline: as §2

| Compound | EC50 [1] | GI50 [2] | EC50 [3] | EC50 [4] | GI50 [5] | GI50 [6] |
| --- | --- | --- | --- | --- | --- | --- |
| C=CC[C@]12OCC3C[C@@]4(Oc5ccccc5C(=O)C4=C[C@@H]31)C2=O | > 20 µM | 1.4 µM | 5.9 µM | 5.1 µM | 1.5 µM | 1.5 µM |
| CC(C)=CC[C@]12OC(C)(C)C3C[C@@]4(OC(c5ccccc5)=CC(=O)C4=C[C@@H]31)C2=O | 3.6 µM | 1 µM | 4.8 µM | 2.5 µM | 1.2 µM | 0.9 µM |
| CC(C)=CC[C@]12OC(C)(C)C3C[C@@]4(Oc5ccccc5C(=O)C4=C[C@@H]31)C2=O | 1.9 µM | 0.3 µM | 2.7 µM | 1.5 µM | 0.3 µM | 0.2 µM |
| CC(C)=CC[C@@]12OC(C)(C)C3C[C@H](C=C4C(=O)c5ccccc5O[C@]431)C2=O | 2.3 µM | 0.2 µM | 3 µM | 0.9 µM | 0.2 µM | 0.2 µM |
| CC(C)=CCC[C@]1(C)C=Cc2c(O)c3c(c(CC=C(C)C)c2O1)O[C@]12C(C[C@H]4CC1C(C)(C)O[C@@]2(C/C=C(\C)C(=O)O)C4=O)C3=O (stereo partly drawn) | > 20 µM | > 20 µM | > 20 µM | > 20 µM | > 20 µM | > 20 µM |
| CC(C)=CC[C@@]12OC(C)(C)C3C[C@H](C=C4C(=O)C=C(c5ccccc5)O[C@]431)C2=O | 5.4 µM | 1.4 µM | 5.1 µM | 2.6 µM | 1.2 µM | 1.1 µM |
| CC(C)=CCC[C@]1(C)C=Cc2c(O)c3c(c(CC=C(C)C)c2O1)O[C@]12C(=C[C@@H]4C[C@H]1C(C)(C)O[C@@]2(C/C=C(/C)C(=O)O)C4=O)C3=O [GAMBOGIC ACID] | 0.7 µM | 0.2 µM | 0.7 µM | 0.7 µM | 0.2 µM | 0.1 µM |

The remaining lines, values ahead:

| EC50 [1] | GI50 [2] | EC50 [3] | EC50 [4] | GI50 [5] | GI50 [6] | Compound |
| --- | --- | --- | --- | --- | --- | --- |
| > 20 µM | > 20 µM | > 20 µM | > 20 µM | > 20 µM | > 20 µM | C=CC[C@@]12OCC3C[C@H](CC4C(=O)c5ccccc5O[C@@]341)C2=O (stereo partly drawn) |
| > 20 µM |  | > 20 µM | > 20 µM |  |  | C=CC[C@@]12CC3CO[C@](CC=C)(C1=O)[C@@]3(CC=C)C=C2C(=O)c1ccccc1 |
| 7.1 µM | 1.6 µM | > 20 µM | 5.7 µM | 1.9 µM | 1.6 µM | C=CC[C@@]12OCC3C[C@H](C=C4C(=O)c5ccccc5O[C@]431)C2=O |
| > 20 µM | > 20 µM | > 20 µM | > 20 µM | > 20 µM | > 20 µM | C=CC[C@@]12C=C(C(=O)c3ccccc3)[C@]3(CC=C)C(CO[C@@]3(CC=C)C1=O)C2 |
